These results are taken from ChEMBL document CHEMBL1124885, “Resolution, absolute stereochemistry, and enantioselectivity of 2-methyl-4-phenyl-1,2,3,4-tetrahydroisoquinolin-4-ol” (1990).

Assay [1] in a line: Activity ratio, difference between the pD2 values for NE obtained in the absence and presence at 10 E -7 M. The assay is classed as functional. The method, boiled down:
(§1)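 Isolated rat anococcygeus muscle. Concentration-response curves to norepinephrine (NE) were run with and without the test compound, and potentiation was judged from the shift at low NE concentrations. pD2 is the negative log of the molar NE concentration giving 50% of maximal response. Activity ratio is the antilog of the pD2 difference with versus without compound, with no compound set at 1.0. n is the number of experiments.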

The nature of assay [2]: Activity ratio, difference between the pD2 values for NE obtained in the absence and presence at 0 (absence of potentiating compound). The assay is classed as functional. The method, boiled down: as §1
A short description of assay [3]: Activity ratio, difference between the pD2 values for NE obtained in the absence and presence at 3 x 10 E -7 M. The assay is classed as functional. The method, boiled down: as §1
The species entered for assay [4] is Rattus norvegicus. Put plainly: Tested for potentiating activity on the responses of rat anococcygeus muscle to norepinephrine (NE)at a concentration of 3 x 10 E -6 M. The assay is classed as functional, Muscle tissue. The method, boiled down:
as §1

A short description of assay [5]: Activity ratio, difference between the pD2 values for NE obtained in the absence and presence at 10 E -6 M. The assay is classed as functional. The method, boiled down:
as §1

A short description of assay [6]: Activity ratio, difference between the pD2 values for NE obtained in the absence and presence at 3 x 10 E -6 M. The assay is classed as functional. The method, boiled down:
as §1

The species entered for assay [7] is Rattus norvegicus. Put plainly: Tested for potentiating activity on the responses of rat anococcygeus muscle to norepinephrine (NE)at a concentration of 0 (absence of potentiating compound). The assay is classed as functional, Muscle tissue. A digest of the protocol:
as §1

For assay [8], the species on record is Rattus norvegicus. The assay can be described thus: Tested for potentiating activity on the responses of rat anococcygeus muscle to norepinephrine (NE)at a concentration of 10 E -7 M. The assay is classed as functional, Muscle tissue. A digest of the protocol:
as §1

The species entered for assay [9] is Rattus norvegicus. Put plainly: Tested for potentiating activity on the responses of rat anococcygeus muscle to norepinephrine (NE)at a concentration of 10 E -6 M. The assay is classed as functional, Muscle tissue. The method, boiled down:
as §1

The species named for assay [10] is Rattus norvegicus. The assay can be described thus: Tested for potentiating activity on the responses of rat anococcygeus muscle to norepinephrine (NE)at a concentration of 3 x 10 E -7 M. The assay is classed as functional, Muscle tissue. A digest of the protocol:
as §1

The species named for assay [11] is Rattus norvegicus. Put plainly: Tested for potentiating activity on the responses of rat anococcygeus muscle to norepinephrine (NE)at a concentration of 10e-6 M. The assay is classed as functional, Muscle tissue. A digest of the protocol:
as §1

The species entered for assay [12] is Rattus norvegicus. Put plainly: Tested for potentiating activity on the responses of rat anococcygeus muscle to norepinephrine (NE)at a concentration of 3 x 10e -7 M. The assay is classed as functional, Muscle tissue. A digest of the protocol: as §1
The species entered for assay [13] is Rattus norvegicus. Put plainly: Tested for potentiating activity on the responses of rat anococcygeus muscle to norepinephrine (NE)at a concentration of 3 x 10e-6 M. The assay is classed as functional, Muscle tissue. A digest of the protocol:
as §1

Assay [14] in a line: Activity ratio, difference between the pD2 values for NE obtained in the absence and presence at 10e-7 M. The assay is classed as functional. The method, boiled down: as §1
Assay [15] can be described thus: Activity ratio, difference between the pD2 values for NE obtained in the absence and presence at 10e-6 M. The assay is classed as functional. A digest of the protocol:
as §1

The species entered for assay [16] is Rattus norvegicus. Put plainly: Tested for potentiating activity on the responses of rat anococcygeus muscle to norepinephrine (NE)at a concentration of 10e-7 M. The assay is classed as functional, Muscle tissue. The method, boiled down:
as §1

Assay [17] in a line: Activity ratio, difference between the pD2 values for NE obtained in the absence and presence at 3 x 10e-7 M. The assay is classed as functional. The method, boiled down:
as §1

Regarding `CN1Cc2ccccc2[C@](O)(c2ccccc2)C1`, the Ratio in [1] amounted to 2.3; in [2] it was 1; in [3], 6; in assay [5], 11.2; in assay [6], 21.4. For the same compound, the pD2 is listed as 7.56 in the assay listed under Rattus norvegicus [4]; 6.23 in the assay listed under Rattus norvegicus [7]; 6.6 in the assay listed under Rattus norvegicus [8]; 7.28 in the assay listed under Rattus norvegicus [9]; 7.01 in the assay listed under Rattus norvegicus [10].

Take `CN1Cc2ccccc2[C@@](O)(c2ccccc2)C1`: the Ratio amounted to 1 in assay [2], 1 in [3], 1 in [5] and 1.1 in assay [6]. In addition, the pD2 in the assay filed under Rattus norvegicus [4] was 6.27; in the assay filed under Rattus norvegicus [7], 6.23; in the assay listed under Rattus norvegicus [9], 6.23; in the assay filed under Rattus norvegicus [10], 6.24.

Regarding `CN1Cc2ccccc2C(O)(c2ccccc2)C1` (racemic), the Ratio in assay [2] amounted to 1; in [6], 17.8; in [14] it was 1.5; in assay [15], 8.5; in assay [17], 3. Also, the pD2 was found to be 7.18 in the assay listed under Rattus norvegicus [11]; 6.73 in the assay filed under Rattus norvegicus [12]; 6.25 in the assay filed under Rattus norvegicus [7]; 7.5 in the assay listed under Rattus norvegicus [13]; 6.42 in the assay filed under Rattus norvegicus [16].
